# From ChEMBL document CHEMBL1141409, “Structures, biogenesis, and biological activities of pyrano[4,3-c]isochromen-4-one derivatives from the Fungus Phellinus igniarius” (J Nat Prod, 2007)
# Key:
# [1] = test system: A549; assay: Cytotoxicity against human A549 cells; type: cell-based
# [2] = test system: HCT-8; assay: Cytotoxicity against human HCT8 cells; type: cell-based
# [3] = Cytotoxicity against human Bel7402 cells; type: cell-based; settings: Bel-7402
# [4] = test system: Liver microsomes; assay: Antioxidant activity assessed as inhibition of rat liver microsomal lipid peroxidation; type: functional, Microsome
# [5] = Cytotoxicity against human […] cells; type: cell-based
# [6] = molecular target: T1, Tyrosine-protein phosphatase non-receptor type 1 (Homo sapiens, UniProt P18031); assay: Inhibition of human PTP1B
# T1 sequence (P18031 whole entry): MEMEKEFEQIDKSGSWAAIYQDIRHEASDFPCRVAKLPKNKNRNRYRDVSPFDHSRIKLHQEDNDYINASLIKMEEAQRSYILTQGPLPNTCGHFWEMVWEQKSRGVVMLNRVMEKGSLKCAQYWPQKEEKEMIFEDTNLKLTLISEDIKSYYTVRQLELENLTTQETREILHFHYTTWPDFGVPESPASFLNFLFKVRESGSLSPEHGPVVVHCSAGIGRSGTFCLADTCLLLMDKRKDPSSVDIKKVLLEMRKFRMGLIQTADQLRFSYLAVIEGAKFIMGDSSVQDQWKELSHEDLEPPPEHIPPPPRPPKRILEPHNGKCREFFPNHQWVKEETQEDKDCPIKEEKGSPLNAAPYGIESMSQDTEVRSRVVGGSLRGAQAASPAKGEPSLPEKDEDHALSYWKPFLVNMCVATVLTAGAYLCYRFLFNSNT
# Summary of the method: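 Recombinant GST-tagged human PTP1B, purified from bacterial pellets on a GST bead column. Substrate 3 mM p-NPP in HEPES buffer, pH 7.0. Compounds dissolved in DMSO, 10% DMSO final in all reactions. First screened at 10 µM for 10 min at 30 °C. Reaction started by adding enzyme and stopped with 1 M NaOH. End-point p-nitrophenol absorbance at 405 nm.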
Compound,IC50 [1],IC50 [2],IC50 [3],IC50 [4] [µM],IC50 [5],IC50 [6] [µM]
CC1=CC(=O)[C@H](c2c(O)cc(/C=C/c3ccc(O)c(O)c3)oc2=O)[C@@H](c2ccc(O)c(O)c2)O1 [DAVALLIALACTONE],> 10 µg/mL,> 10 µg/mL,> 10 µg/mL,8.2,> 10 µg/mL,–
O=c1oc2cc(-c3c(-c4ccc(O)c(O)c4)oc4cc(/C=C/c5ccc(O)c(O)c5)oc(=O)c34)oc(=O)c2c2cc(O)c(O)cc12 [PHELLIGRIDIN H],> 10 µg/mL,> 10 µg/mL,> 10 µg/mL,4.8,> 10 µg/mL,–
O=c1oc(/C=C/c2ccc(O)c(O)c2)cc(O)c1-c1cc(O)c(O)cc1/C=C/c1cc2oc(=O)c3cc(O)c(O)cc3c2c(=O)o1 [PHELLIGRIDIN I],> 10 µg/mL,> 10 µg/mL,> 10 µg/mL,3.7,> 10 µg/mL,3
O=C(O)c1cc2oc(=O)c3cc(O)c(O)cc3c2c(=O)o1 [PHELLIGRIDIN J],4.2 µM,8.4 µM,9.2 µM,6.5,7.2 µM,> 10
CC[C@@]1(O)C(=O)OCc2c1cc1n(c2=O)Cc2cc3c(CN(C)C)c(O)ccc3nc2-1 [TOPOTECAN],3.1 µM,1.6 µM,1.4 µM,–,1.2 µM,–
